Laboratory results published in ChEMBL document CHEMBL1132954, “Synthesis and structure-activity relationships of chiral allosteric modifiers of hemoglobin” (2000).
“And” between values parts separate entries of the source, which are not always exact repeats. Equal values may be shown once.

Legend:
[1] = target: T1, Hemoglobin HbA (Homo sapiens) (UniProt P69905+P68871); test: Oxygen pressure at which hemoglobin is 50% saturated with oxygen in the presence of the effector.; type: functional
Outline: (§1)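 Purified stripped human adult Hb in 50 mM bis-Tris, 100 mM NaCl, pH 7.2, at 60-70 µM heme, with effector at 0.5 mM. Catalase and EDTA were added, and the sample was saturated with carbogen. The curve was recorded on a Hemox analyzer as O₂ pressure was lowered over 45-60 min, with saturation read at 577/586.2 nm. P50 came from linear regression of 40-60% saturation points. Single runs, each with its own no-effector control.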

[2] = Hill coefficient at 50% saturation in the presence of effector
[3] = target: T1, Hemoglobin HbA (Homo sapiens); test: Ratio of P50e to P50c (P50 control value with no effector present, 5 mmHg); type: functional; outline: as §1
[4] = The difference between P50e and P50c tested.; type: functional
Outline: (§2)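 Heparinized whole blood from healthy volunteers, kept on ice, was given the effector sodium salt from a 200 mM DMSO stock to 5.0 mM final. It was tonometered about 10-12 min at 37 °C and equilibrated at 20%, 40% and 60% O₂. pH, pCO₂, pO₂ and sO₂ were read by blood gas analyzer and co-oximeter, at least in duplicate. ΔP50 = P50e − P50c.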

Homo sapiens [5] = species on record: Homo sapiens; test: (§3) P50C is the control value in whole blood in experiment.; type: functional; outline: as §2
Homo sapiens [6] = species on record: Homo sapiens; test: (§4) P50e is the value in the presence of the effector in whole blood in experiment 2 (in vitro); type: functional; outline: as §2
Homo sapiens [7] = species on record: Homo sapiens; test: (§5) P50e is the value in the presence of the effector in whole blood in experiment 1 (in vitro); type: functional; outline: as §2
[8] = as §3; type: functional, Homo sapiens; outline: as §2
[9] = P50e is the value in the presence of the effector in whole blood in experiment 3 (in vitro); type: functional, Homo sapiens; outline: as §2
[10] = as §5; type: functional, Homo sapiens; outline: as §2
[11] = as §4; type: functional, Homo sapiens; outline: as §2

T1 sequence (P68871 2-147 partner limits assumed): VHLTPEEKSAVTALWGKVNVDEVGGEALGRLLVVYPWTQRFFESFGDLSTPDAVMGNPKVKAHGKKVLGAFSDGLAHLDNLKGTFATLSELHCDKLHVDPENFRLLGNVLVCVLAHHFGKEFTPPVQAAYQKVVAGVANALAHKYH
T1 sequence (P69905 2-142 limits assumed): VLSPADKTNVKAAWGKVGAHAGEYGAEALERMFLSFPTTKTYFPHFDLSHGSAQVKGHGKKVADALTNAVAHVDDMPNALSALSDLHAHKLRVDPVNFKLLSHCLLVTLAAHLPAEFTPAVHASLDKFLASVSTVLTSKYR

SMILES	P50e [1] [mmHg]	Hill coefficient (n50) [2]	P50e/P50c [3]	further results
Cc1cc(C)cc(NC(=O)Cc2ccc(OC(C)C(=O)O)cc2)c1 (single isomer, unassigned; (+)) [listing 1 of 2 here]	9.8	2.6 and 1.9	2	ΔP50 (P50e minus P50c) [4]: 20.7 mmHg
Cc1cc(C)cc(NC(=O)Cc2ccc(OC(C)C(=O)O)cc2)c1 (single isomer, unassigned; (-)) [listing 1 of 2 here]	–	–	–	P50c (Homo sapiens [5]): 27.8 mmHg; P50e (Homo sapiens [6]): 40.5 mmHg; P50e (Homo sapiens [7]): 39.7 mmHg
Cc1cc(C)cc(NC(=O)Cc2ccc(O[C@]3(C(=O)O)CCC[C@H]3C)cc2)c1	30.7	2.4 and 1.6	6.1	P50c (Homo sapiens [5]): 27.9 mmHg; P50e (Homo sapiens [6]): 72.5 mmHg; ΔP50 (P50e minus P50c) [4]: 47.6 mmHg; P50e (Homo sapiens [7]): 78.5 mmHg
Cc1cc(Cl)cc(NC(=O)Cc2ccc(OC(C)C(=O)O)cc2)c1 (centres undefined)	9.4	2.6	1.9	–
Cc1cc(C)cc(NC(=O)Cc2ccc(OC3(C(=O)O)CCCC(C)C3)cc2)c1 (centres undefined)	10.3	2.5	2.1	–
Cc1cc(C)cc(NC(=O)Cc2ccc(OC(C)C(=O)O)cc2)c1 (single isomer, unassigned; (-)) [listing 2 of 2 here]	6.6	2.5 and 2.2	1.3	ΔP50 (P50e minus P50c) [4]: 12.3 mmHg
CCC(Oc1ccc(CC(=O)Nc2cc(C)cc(C)c2)cc1)C(=O)O (single isomer, unassigned; (+))	18	2.7	3.6	–
CCC(C)(Oc1ccc(CC(=O)Nc2cc(C)cc(C)c2)cc1)C(=O)O (stereo in doubt; 10)	13.3	2.4	2.7	–
Cc1cc(C)cc(NC(=O)Cc2ccc(O[C@@]3(C(=O)O)CCC[C@@H]3C)cc2)c1	19.9	2.6 and 1.8	4	P50c [8]: 25.7 mmHg; ΔP50 (P50e minus P50c) [4]: 20.6 mmHg; P50e [9]: 42.4 mmHg; P50e [10]: 49.7 mmHg; P50e [11]: 46.8 mmHg
Cc1cc(C)cc(NC(=O)Cc2ccc(OC(C)(C)C(=O)O)cc2)c1 [EFAPROXIRAL]	23.4	2.3 and 1.47	4.7	P50c (Homo sapiens [5]): 29.8 mmHg; P50e (Homo sapiens [6]): 73.4 mmHg; ΔP50 (P50e minus P50c) [4]: 45.2 mmHg; P50e (Homo sapiens [7]): 76.5 mmHg
Cc1cc(C)cc(NC(=O)Cc2ccc(OC3(C(=O)O)CCCC3)cc2)c1	25.7	2.4 and 1.66	5.1	P50C (Homo sapiens [5]): 28.9 mmHg; P50e (Homo sapiens [6]): 67.7 mmHg; ΔP50 (P50e minus P50c) [4]: 42.3 mmHg; P50e (Homo sapiens [7]): 74.7 mmHg
CCC(Oc1ccc(CC(=O)Nc2cc(C)cc(C)c2)cc1)C(=O)O (single isomer, unassigned; (-))	9.8	2.8	2	–
Cc1cc(Cl)cc(NC(=O)Cc2ccc(OC3(C(=O)O)CCC(C)C3)cc2)c1 (centres undefined)	14	2.4	2.8	–
CCCC(Oc1ccc(CC(=O)Nc2cc(C)cc(C)c2)cc1)C(=O)O (centres undefined)	16.1	2.5	3.2	–
Cc1cc(C)cc(NC(=O)Cc2ccc(O[C@@]3(C(=O)O)CCO[C@@H]3C)cc2)c1	7.7	2.8	1.5	–
CCC(C)(Oc1ccc(CC(=O)Nc2cc(C)cc(Cl)c2)cc1)C(=O)O (centres undefined)	16.6	2.5	3.3	–
CC(C)(Oc1ccc(CC(=O)Nc2ccc3c(c2)CCC3)cc1)C(=O)O	15.3	2.6	3	–
CC1CCCC1(Oc1ccc(CC(=O)Nc2ccc3c(c2)CCC3)cc1)C(=O)O (centres undefined)	13.8	2.6	2.8	–
Cc1cc(Cl)cc(NC(=O)Cc2ccc(OC(C)(C)C(=O)O)cc2)c1	21	2.4	4.4	–
CCC(Oc1ccc(CC(=O)Nc2cc(C)cc(Cl)c2)cc1)C(=O)O (centres undefined)	13.1	2.6	2.6	–
Cc1cc(C)cc(NC(=O)Cc2ccc(OC3(C(=O)O)CCCC3C)cc2)c1 (racemic)	21.6	2.3 and 1.6	4.3	P50c (Homo sapiens [5]): 26.5 mmHg; P50e (Homo sapiens [6]): 67.2 mmHg; ΔP50 (P50e minus P50c) [4]: 40.1 mmHg; P50e (Homo sapiens [7]): 66 mmHg
CCC(C)(Oc1ccc(CC(=O)Nc2cc(C)cc(C)c2)cc1)C(=O)O (stereo in doubt; (-)-10)	10.5	2.3	2.1	–
Cc1cc(C)cc(NC(=O)Cc2ccc(OC3(C(=O)O)CCC(C)C3)cc2)c1 (centres undefined)	12.9	2.5	2.6	–
Cc1cc(C)cc(NC(=O)Cc2ccc(OC3(C(=O)O)CCOC3C)cc2)c1 (centres undefined)	7.6	2.4	1.5	–
Cc1cc(C)cc(NC(=O)Cc2ccc(OC(C)C(=O)O)cc2)c1 (single isomer, unassigned; (+)) [listing 2 of 2 here]	–	–	–	P50c (Homo sapiens [5]): 27.3 mmHg; P50e (Homo sapiens [6]): 48.7 mmHg; P50e (Homo sapiens [7]): 47.4 mmHg
Cc1cc(C)cc(NC(=O)Cc2ccc(OC3(C(=O)O)CCOCC3)cc2)c1	7.6	2.4	1.5	–
CCC(Oc1ccc(CC(=O)Nc2cc(C)cc(C)c2)cc1)C(=O)O (stereo in doubt; 32)	13	2.7	2.6	–
Cc1cc(C)cc(NC(=O)Cc2ccc(OC(C)C(=O)O)cc2)c1 (racemic) [listing 2 of 2 here]	–	–	–	P50c (Homo sapiens [5]): 27.2 mmHg; P50e (Homo sapiens [6]): 43.5 mmHg; P50e (Homo sapiens [7]): 47.2 mmHg

Now from value to compound, other results behind:

P50e [1] [mmHg]	Hill coefficient (n50) [2]	P50e/P50c [3]	SMILES	further results
9.3	2.6	1.9	Cc1cc(C)cc(NC(=O)Cc2ccc(O[C@]3(C(=O)O)CCO[C@H]3C)cc2)c1	–
12.7	2.6	2.5	CC1CCC(Oc2ccc(CC(=O)Nc3ccc4c(c3)CCC4)cc2)(C(=O)O)C1 (centres undefined)	–
10.6	2.3	2.1	CCC(C)(Oc1ccc(CC(=O)Nc2ccc3c(c2)CCC3)cc1)C(=O)O (centres undefined)	–
11.7	2.7	2.3	CCCC(C)(Oc1ccc(CC(=O)Nc2cc(C)cc(C)c2)cc1)C(=O)O (centres undefined)	–
9.1	2.6	1.8	CCC(Oc1ccc(CC(=O)Nc2ccc3c(c2)CCC3)cc1)C(=O)O (centres undefined)	–
17.4	2.4	3.5	CCC(C)(Oc1ccc(CC(=O)Nc2cc(C)cc(C)c2)cc1)C(=O)O (single isomer, unassigned; (+))	–
5.9	2.5	1.2	Cc1cc(C)cc(NC(=O)Cc2ccc(OC(F)C(=O)O)cc2)c1 (centres undefined)	–
8.4	2.4	1.7	COCC(C)(Oc1ccc(CC(=O)Nc2cc(C)cc(C)c2)cc1)C(=O)O (centres undefined)	–
9.3	2.6 and 2	1.9	Cc1cc(C)cc(NC(=O)Cc2ccc(OC(C)C(=O)O)cc2)c1 (racemic) [listing 1 of 2 here]	ΔP50 (P50e minus P50c) [4]: 18.2 mmHg
21.9	2.4	4.4	Cc1cc(Cl)cc(NC(=O)Cc2ccc(OC3(C(=O)O)CCCC3C)cc2)c1 (centres undefined)	–
17	2.5	3.4	CCCCC(Oc1ccc(CC(=O)Nc2cc(C)cc(C)c2)cc1)C(=O)O (centres undefined)	–
6.3	2.7	1.3	CC(Oc1ccc(CC(=O)Nc2ccc3c(c2)CCC3)cc1)C(=O)O (centres undefined)	–
